# Key:
# Type in all cases: functional
# Pseudomonas aeruginosa [1] = test: Antimicrobial activity against Pseudomonas aeruginosa isolate PA-SD2 harboring blaVIM-1 gene by Etest method
# Pseudomonas aeruginosa [2] = test: Antimicrobial activity against Pseudomonas aeruginosa isolate PA-SL2 harboring blaVIM-13 gene by Etest method
# Pseudomonas aeruginosa [3] = test: Antimicrobial activity against Pseudomonas aeruginosa PAO1 harboring pUCP carrying VIM-1 gene by Etest method
# Procedure, shortened: (§1)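 Etest MICs of piperacillin, piperacillin-tazobactam, ceftazidime, cefepime, cefotaxime, aztreonam, imipenem and meropenem, run per manufacturer's recommendations. Strains were E. coli XL1-Blue or P. aeruginosa PAO1 carrying pUCP24-derived plasmids with blaVIM-1 or blaVIM-13 (cloned by EcoRI) inserted in the lacZ-promoter orientation. E. coli transformants were selected on 10 μg/ml gentamicin MacConkey agar; PAO1 electroporants were selected on 50 μg/ml gentamicin LB agar.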
# Pseudomonas aeruginosa [4] = test: Antimicrobial activity against Pseudomonas aeruginosa PAO1 harboring pUCP carrying VIM-13 gene by Etest method; procedure, shortened: as §1
# Pseudomonas aeruginosa [5] = test: Antimicrobial activity against Pseudomonas aeruginosa PAO1 by Etest method
# Escherichia coli [6] = test: Antimicrobial activity against Escherichia coli XL1-Blue harboring pUCP carrying VIM-1 gene by Etest method; procedure, shortened: as §1
# Escherichia coli [7] = test: Antimicrobial activity against Escherichia coli XL1-Blue harboring pUCP carrying VIM-13 gene by Etest method; procedure, shortened: as §1
# Escherichia coli [8] = test: Antimicrobial activity against Escherichia coli XL1-Blue by Etest method
# Pseudomonas aeruginosa [9] = test: Antimicrobial activity against Pseudomonas aeruginosa isolate PA-SD2 harboring blaVIM-1 gene by Etest method in presence of Tazobactam
# Pseudomonas aeruginosa [10] = test: Antimicrobial activity against Pseudomonas aeruginosa isolate PA-SL2 harboring blaVIM-13 gene by Etest method in presence of Tazobactam
# Pseudomonas aeruginosa [11] = test: Antimicrobial activity against Pseudomonas aeruginosa PAO1 harboring pUCP carrying VIM-1 gene by Etest method in presence of Tazobactam
# Pseudomonas aeruginosa [12] = test: Antimicrobial activity against Pseudomonas aeruginosa PAO1 harboring pUCP carrying VIM-13 gene by Etest method in presence of Tazobactam
# Pseudomonas aeruginosa [13] = test: Antimicrobial activity against Pseudomonas aeruginosa PAO1 by Etest method in presence of Tazobactam
# Procedure, shortened: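 Etest MICs of piperacillin-tazobactam for P. aeruginosa PAO1 electroporated with pUCP24 carrying cloned blaVIM-1 or blaVIM-13, with the insert in lacZ promoter orientation. Transformants were selected on 50 μg/ml gentamicin LB agar. Testing followed the manufacturer's recommendations, with CLSI breakpoints.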
# Escherichia coli [14] = test: Antimicrobial activity against Escherichia coli XL1-Blue harboring pUCP carrying VIM-1 gene by Etest method in presence of Tazobactam; procedure, shortened: as §1
# Escherichia coli [15] = test: Antimicrobial activity against Escherichia coli XL1-Blue harboring pUCP carrying VIM-13 gene by Etest method in presence of Tazobactam
# Procedure, shortened: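 blaVIM-13 was PCR-amplified, passed through pGEM-T, and moved as an EcoRI fragment into pUCP24, with the insert oriented with the lacZ promoter (checked by PCR and sequencing). It was transformed into CaCl2-competent E. coli XL1-Blue and selected on MacConkey agar with 10 μg/ml gentamicin. Piperacillin-tazobactam MIC was read by Etest strip.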
# Escherichia coli [16] = test: Antimicrobial activity against Escherichia coli XL1-Blue by Etest method in presence of Tazobactam
smiles,measurement,setting,value
CCN1CCN(C(=O)N[C@@H](C(=O)N[C@@H]2C(=O)N3[C@@H]2SC(C)(C)[C@@H]3C(=O)O)c2ccccc2)C(=O)C1=O [PIPERACILLIN],MIC,Pseudomonas aeruginosa [1],> 256 µg/mL
same,MIC,Pseudomonas aeruginosa [2],> 256 µg/mL
same,MIC,Pseudomonas aeruginosa [3],64 µg/mL
same,MIC,Pseudomonas aeruginosa [4],192 µg/mL
same,MIC,Pseudomonas aeruginosa [5],3 µg/mL
same,MIC,Escherichia coli [6],6 µg/mL
same,MIC,Escherichia coli [7],8 µg/mL
same,MIC,Escherichia coli [8],1.5 µg/mL
same,MIC,Pseudomonas aeruginosa [9],> 256 µg/mL
same,MIC,Pseudomonas aeruginosa [10],> 256 µg/mL
same,MIC,Pseudomonas aeruginosa [11],48 µg/mL
same,MIC,Pseudomonas aeruginosa [12],192 µg/mL
same,MIC,Pseudomonas aeruginosa [13],3 µg/mL
same,MIC,Escherichia coli [14],6 µg/mL
same,MIC,Escherichia coli [15],8 µg/mL
same,MIC,Escherichia coli [16],1 µg/mL

# From ChEMBL document CHEMBL1275500, “Characterization of the new metallo-beta-lactamase VIM-13 and its integron-borne gene from a Pseudomonas aeruginosa clinical isolate in Spain” (Antimicrob Agents Chemother, 2008)
